Compound activity from PubChem.
In the library only some 2.2% were active in any assay of this set; here they are far more common.
PfG6PD inh: PfG6PD (Plasmodium falciparum) enzyme inhibition; PfGluPho enzyme, NADPH resazurin-diaphorase fluorescence; AID 504690; inhibition, % at 20 µM; hit rate 0.78% among 350,000;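 active = inhibition reaching at least a set limit at 20 µM in the primary screen, cut at about 59% in these data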
Granule exo inh: blocks lytic granule exocytosis; TALL-104 LAMP-1 surface exposure, flow cytometry; cells stimulated with thapsigargin and PMA; inhibition, % at 10 µM; hit rate 0.66% among 360,000; AID 651702;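 active = inhibition above about 55%, limit read from the data; inconclusive = no clear call, values can overlap the other calls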
ABHD5-PLIN5 inh: ABHD5-PLIN5 protein interaction inhibition; Split G. princeps luciferase complementation, luminescence, 4 h; hit rate 0.78% among 360,000; AID 602281; inhibition, % at 4 µM; Q00G26+Q8WTS1;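 active = inhibition above the mean inhibition across every tested compound plus 3 SD, cut at about 22% in these data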
Target sequence (Q00G26 whole entry, looked up): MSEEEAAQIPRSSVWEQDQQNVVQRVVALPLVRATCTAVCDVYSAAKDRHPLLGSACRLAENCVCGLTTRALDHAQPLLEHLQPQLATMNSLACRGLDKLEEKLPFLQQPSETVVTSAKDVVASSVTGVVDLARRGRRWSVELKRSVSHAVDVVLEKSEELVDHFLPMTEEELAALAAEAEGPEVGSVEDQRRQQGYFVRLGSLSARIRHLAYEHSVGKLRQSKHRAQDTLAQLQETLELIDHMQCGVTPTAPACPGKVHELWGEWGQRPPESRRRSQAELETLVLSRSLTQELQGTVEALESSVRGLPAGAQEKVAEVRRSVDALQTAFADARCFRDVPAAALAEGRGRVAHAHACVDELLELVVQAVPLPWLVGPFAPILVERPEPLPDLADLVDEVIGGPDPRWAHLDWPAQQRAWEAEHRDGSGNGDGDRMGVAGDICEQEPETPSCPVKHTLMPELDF
Target sequence (Q8WTS1 whole entry, looked up): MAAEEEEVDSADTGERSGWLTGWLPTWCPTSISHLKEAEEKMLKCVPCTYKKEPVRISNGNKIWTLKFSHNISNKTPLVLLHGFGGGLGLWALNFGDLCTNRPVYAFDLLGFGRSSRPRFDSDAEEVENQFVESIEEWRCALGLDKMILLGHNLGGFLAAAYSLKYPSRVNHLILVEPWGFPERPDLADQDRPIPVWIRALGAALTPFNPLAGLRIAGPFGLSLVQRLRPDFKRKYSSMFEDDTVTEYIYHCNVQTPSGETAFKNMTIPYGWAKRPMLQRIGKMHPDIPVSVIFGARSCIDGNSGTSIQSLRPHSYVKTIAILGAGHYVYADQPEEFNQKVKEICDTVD
HKDC1 inh: blocks human hexokinase HKDC1 activity; Q2TB90; recombinant HKDC1, G6PDH/diaphorase resazurin coupled fluorescence; inhibition, % at 20 µM; hit rate 0.16% among 340,000;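 active = inhibition above about 35% when tested at 20 µM, limit read from the data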
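Test system: recombinant HKDC1 (HK5) hexokinase enzyme, produced in-house; Amount: enzyme 5 µg/mL final; Buffer or medium: Tris pH 8.0 buffer with MgCl2, Tween-20, BSA, BME; Reagent: glucose and ATP substrates; Doses: 20 µM test compound, 1% DMSO; Incubation: 90 min reaction incubation at room temperature, dark; Detection: resorufin fluorescence at 613 nm.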
Each line names hits and unclear results; the compound was inactive in the other large screens; ! = repeats disagree.

Cc1ccccc1Nc1nc(N)nc(COC(=O)c2ccco2)n1	none
Nc1ccc(-c2nc3ccc([N+](=O)[O-])cc3[nH]2)cc1	none
O=S(=O)(Nc1cc2nc3ccccc3nc2n1Cc1ccccc1)c1ccc(Cl)cc1	Granule exo inh 66.4
Cc1cc(C)n(-c2nc(N(c3ccccc3)c3ccccc3)nc(-n3nc(C)cc3C)n2)n1	Granule exo inh 88.3
Cc1ccn2c(Nc3ccc4c(c3)OCO4)c(-c3ccc(O)cc3)nc2c1	none
CC(CN1CCN(Cc2ccccc2)CC1)c1ccccc1 (configuration not stated)	Granule exo inh 61.1
CC(/C=N/N1CCN(c2ccccn2)CC1)=C\c1ccccc1	Granule exo inh 75.8
COc1ccc(C2CC(=O)N3CN(c4ccccc4F)CSC3=C2C#N)cc1OC (configuration not stated)	PfG6PD inh 68.3
CN1CCN(C(=O)CCCN2C(=O)/C(=C/c3ccccc3)SC2=S)CC1	Granule exo inh 60.8
CCCS(=O)(=O)NC(=O)C1(C)CCCN(C(=O)c2cccc(C(F)(F)F)c2)C1 (configuration not stated)	none (no result: PfG6PD inh, HKDC1 inh)
O=[N+]([O-])c1ccc(/C=N/NC(=S)Nc2ccc(Cl)cc2Cl)s1	Granule exo inh 94.0
CCCCn1c(N)c(N(CCOC)C(=O)c2cc(C)oc2C)c(=O)[nH]c1=O	none
COc1cccc(N2CCN(c3ccc4nnc(CCC(=O)Nc5ncccc5C)n4n3)CC2)c1	none
C=CCNc1nc(-c2cccc(OC)c2O)nc2ccccc12	none
CN(C(=O)c1cc2ccccc2o1)c1c(N)n(Cc2ccccc2)c(=O)[nH]c1=O	none
CCCn1c2c(c(=N)c3c1CCC3)CCC2	none
CCC(C(=O)Nc1cc(C(=O)Nc2cc(C)ccn2)ccc1Cl)c1ccccc1 (configuration not stated)	none
Cc1cc(S(=O)(=O)c2ccc([N+](=O)[O-])cn2)ccc1Br	none
Fc1ccc(N=c2ssnc2Cl)c(F)c1	PfG6PD inh 87.2
CC(C)(C)c1ccc(S(=O)(=O)N2CCC(N3CCCCC3)CC2)cc1	none
Cc1cc(C)n(-c2nc(SCC(=O)O)c3c4c(sc3n2)COC(C)(C)C4)n1	none
CC(=O)Nc1ccc(NC(=O)CSc2nc(=O)n(Cc3ccncc3)c3c2CCC3)cc1	none
CCc1cc(C(=O)N/N=C/c2ccc(O)cc2)c2ccccc2n1	ABHD5-PLIN5 inh 22.7
Cc1cc(C)n(-c2nc(Nc3ccccc3)nc(-n3nc(C)cc3C)n2)n1	none
Cc1ccc(C(=O)NC2(O)C(=O)c3ccccc3C2=O)cc1C	none
CCCN(CC(=O)Nc1ccccc1C)C(=O)c1ccc(C2SCCS2)cc1	none
CCc1nc2c(OCc3ccccc3)cccn2c1N(Cc1ccccc1)C(C)=O	none (no result: PfG6PD inh, HKDC1 inh)
O=C(Nc1ccc(F)cc1)c1cccnn1	none
COc1ccc(OC)c(Nc2nc(NCc3ccco3)c3ccccc3n2)c1	none
COc1ccc(C2CC(=O)N3CN(c4ccc(C)c(Cl)c4)CSC3=C2C#N)cc1 (configuration not stated)	PfG6PD inh 70.5
O=C(O)CCCN1C(=O)/C(=C\C(Cl)=C\c2ccccc2)SC1=S	HKDC1 inh 43.6
COc1ccc(N=c2ssnc2Cl)cc1	PfG6PD inh 82.9
CCN1CCN(Cc2ccc(NC(=O)c3ccc(C)c(NC(=O)C(=O)c4c[nH]c5ccccc45)c3)cc2C(F)(F)F)CC1	ABHD5-PLIN5 inh 29.7!
Cc1ccccc1C(=O)NC1CCN(CC(=O)Nc2ccc(Br)cc2)CC1	none
O=S(=O)(Nc1ccccc1N1CCCCC1)c1ccccc1	none
COc1cc(C(C(=O)NC2CCCCC2)N(CCN2CCOCC2)C(=O)C2COc3ccccc3O2)cc(OC)c1OC (configuration not stated)	none
Nc1cc(OCC(F)(F)F)cc([N+](=O)[O-])c1	none
c1coc(-c2nc(-c3ccco3)c(-c3ccco3)nc2-c2ccco2)c1	ABHD5-PLIN5 inh 63.8, HKDC1 inh 68.3 (no result: Granule exo inh)
CN(c1nc(-c2ccc(Br)cc2)cs1)C1CCS(=O)(=O)C1 (configuration not stated)	none
Cc1cccc(C(=O)N=c2c(C#N)cc3c(=O)n4cccc(C)c4nc3n2Cc2ccco2)c1	ABHD5-PLIN5 inh 50.5!
Cc1cc(OC(=O)N2CCOCC2)cc(C)c1Cl	none
Cc1cccc(N=N/C(=C\O)C(=O)c2ccc(Br)cc2)c1	Granule exo inh 101.3
COc1ccc(C(=O)/C=C/C(=O)N(CC(=O)NC2CCCCC2)Cc2cccs2)c(O)c1	ABHD5-PLIN5 inh 70.2
N#CC1=C2SCN(Cc3ccccc3)CN2C(=O)CC1c1ccc2c(c1)OCO2 (configuration not stated)	PfG6PD inh 60.7
COc1ccc(OC)c(C2CC(=O)N3CN(c4ccccc4)CSC3=C2C#N)c1 (configuration not stated)	PfG6PD inh 80.8
Clc1ccc(N=c2ssnc2Cl)cc1	Granule exo inh 82.4
COc1cc(OC)cc(-c2c(C#Cc3ccsc3)c3cc(-c4cc(F)cc(F)c4)ccc3n2C)c1	none
O=C(O)c1nc(-c2ccccc2)c(C(=O)NC2CC2)[nH]1	none (no result: PfG6PD inh, HKDC1 inh)
CC(C)(C)OC(=O)NCCc1nnc(SCc2ccccc2Cl)o1	none
CC(C)C(C)NC(=O)CN1C(=O)NC2(CCc3ccccc32)C1=O (configuration not stated)	none
Cc1cccn2c(=O)c3cc(C#N)c(=NC(=O)c4ccccc4)n(Cc4ccco4)c3nc12	ABHD5-PLIN5 inh 45.9!
N#Cc1c(N)nc(Sc2ccc(Cl)cc2)c(C#N)c1-c1ccccc1Cl	Granule exo inh 79.4
Clc1nssc1=Nc1ccccc1	PfG6PD inh 77.2
COc1ccc(C(=O)/C=C/c2ccc(C)cc2)c(OC(=O)c2ccc([N+](=O)[O-])cc2)c1	none
O=C(/C=C/c1ccco1)NC(=S)Nc1cccc([N+](=O)[O-])c1	ABHD5-PLIN5 inh 22.6
COc1ccc(C(=O)/C=C/c2ccccc2F)c(OC(=O)c2ccc([N+](=O)[O-])cc2)c1	ABHD5-PLIN5 inh 27.9
Cc1ccc(C)c(C(=O)CCC(=O)Nc2ccc(N3CCN(C)CC3)cc2C)c1	none
CCn1c2nc(SCCN3CCOCC3)nnc2c2cc(C)cc(C)c21	none
Cc1ccc(CSc2nnc(CNc3ccc(F)cc3)o2)cc1	none
Cc1ccc(C(=O)C(c2ccccc2)N2Cc3ccccc3C2=N)cc1 (configuration not stated)	PfG6PD inh 64.9
Cc1nn(C(C)C(=O)NCc2ccccc2Cl)c(=O)c2c1sc1ccccc12 (configuration not stated)	Granule exo inh 81.7
Cc1coc2c1C(=O)C(=O)c1c-2ccc2c(C)cccc12	PfG6PD inh 63.7
Cc1c(Cl)cccc1-c1ccc(C(=O)N2CCN(c3ccc([N+](=O)[O-])cc3)CC2)o1	Granule exo inh 58.4
